Test results from ChEMBL document CHEMBL1287642, “Synthesis, antiviral activity and cytotoxicity evaluation of Schiff bases of some 2-phenyl quinazoline-4(3)H-ones” (Eur J Med Chem, 2010).
Values after ≈ are worked out from the molar mass of the structure shown.

Key:
[1] = Cytotoxicity against human HEL cells assessed as minimum concentration required to cause microscopically detectable alteration after 2 days; type: cell-based; conditions: read-out: Activity
[2] = tested on: Human alphaherpesvirus 1; experiment: Antiviral activity against Herpes simplex virus-1 KOS infected in human HEL cells assessed as protection against virus-induced cytopathogenicity after 2 days; type: functional, organism-based; conditions: Human alphaherpesvirus 1, KOS, 48 h
[3] = tested on: Human alphaherpesvirus 2; experiment: Antiviral activity against Herpes simplex virus-2 G infected in human HEL cells assessed as protection against virus-induced cytopathogenicity after 2 days; type: functional, organism-based; conditions: Human alphaherpesvirus 2, strain G, 48 h
[4] = tested on: Vesicular stomatitis virus; experiment: Antiviral activity against Vesicular stomatitis virus infected in human HEL cells assessed as protection against virus-induced cytopathogenicity after 2 days; type: functional, organism-based; conditions: 48 h
[5] = tested on: Human alphaherpesvirus 1; experiment: Antiviral activity against acyclovir-resistant TK deficient Herpes simplex virus-1 KOS infected in human HEL cells assessed as protection against virus-induced cytopathogenicity after 2 days; type: functional, organism-based; conditions: Human alphaherpesvirus 1, KOS, 48 h
[6] = Cytotoxicity against african green monkey Vero cells assessed as minimum concentration required to cause microscopically detectable alteration after 2 days; type: cell-based; conditions: chlorocebus sabaeus, read-out: Activity
[7] = tested on: Human respirovirus 3; experiment: Antiviral activity against Para influenza-3 virus infected in african green monkey Vero cells assessed as protection against virus-induced cytopathogenicity after 2 days; type: functional, organism-based; conditions: Human respirovirus 3, Vero, 48 h
[8] = tested on: Mammalian orthoreovirus 1; experiment: Antiviral activity against Reovirus-1 infected in african green monkey Vero cells assessed as protection against virus-induced cytopathogenicity after 2 days; type: functional, organism-based; conditions: Mammalian orthoreovirus 1, Vero, 48 h
[9] = tested on: Sindbis virus; experiment: Antiviral activity against Sindbis virus infected in african green monkey Vero cells assessed as protection against virus-induced cytopathogenicity after 2 days; type: functional, organism-based; conditions: 48 h
[10] = tested on: Coxsackievirus B4; experiment: Antiviral activity against Coxsackie virus B4 infected in african green monkey Vero cells assessed as protection against virus-induced cytopathogenicity after 2 days; type: functional, organism-based; conditions: Enterovirus B, 48 h
[11] = tested on: Punta Toro virus; experiment: Antiviral activity against Punta Toro virus infected in african green monkey Vero cells assessed as protection against virus-induced cytopathogenicity after 2 days; type: functional, organism-based; conditions: 48 h
[12] = Cytotoxicity against cat CRFK cells by MTS assay; type: cell-based, Felis catus; conditions: crfk
How it was run: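 In uninfected CRFK cells, the 50% cytotoxic concentration was derived from cell viability measured by the colorimetric formazan-based MTS assay.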

[13] = tested on: Feline infectious peritonitis virus; experiment: Antiviral activity against Feline coronavirus FIPV infected in cat CRFK cells assessed as protection against virus-induced cytopathogenicity after 2 days by MTS assay; type: functional, cell-based; conditions: Alphacoronavirus 1, CRFK, 48 h
[14] = tested on: Felid alphaherpesvirus 1; experiment: Antiviral activity against Feline herpes virus infected in cat CRFK cells assessed as protection against virus-induced cytopathogenicity after 2 days by MTS assay; type: functional, organism-based; conditions: Felid alphaherpesvirus 1, CRFK, 48 h
[15] = Cytotoxicity against human HeLa cells assessed as minimum concentration required to cause microscopically detectable alteration after 2 days; type: cell-based; conditions: read-out: Activity
[16] = tested on: Vesicular stomatitis virus; experiment: Antiviral activity against Vesicular stomatitis virus infected in human HeLa cells assessed as protection against virus-induced cytopathogenicity after 2 days; type: functional, organism-based; conditions: 48 h
[17] = tested on: Coxsackievirus B4; experiment: Antiviral activity against Coxsackie virus B4 infected in human HeLa cells assessed as protection against virus-induced cytopathogenicity after 2 days; type: functional, organism-based; conditions: Enterovirus B, 48 h
[18] = tested on: Respiratory syncytial virus; experiment: Antiviral activity against Respiratory syncytial virus infected in human HeLa cells assessed as protection against virus-induced cytopathogenicity after 2 days; type: functional, organism-based; conditions: 48 h
[19] = Selectivity index, ratio of minimum concentration required to cause microscopically detectable alteration in human HEL cells to EC50 for Herpes simplex virus-1 KOS; type: toxicity, cell-based; conditions: read-out: Selectivity Index
How it was run: (§1)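 Cytotoxicity was taken as the concentration causing a microscopically detectable change in normal cell morphology (Vero or HEL). […] The selectivity index is the first divided by the second.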

[20] = Selectivity index, ratio of minimum concentration required to cause microscopically detectable alteration in human HEL cells to EC50 for Herpes simplex virus-2 G; type: toxicity, cell-based; conditions: read-out: Selectivity Index; how it was run: as §1
[21] = Selectivity index, ratio of minimum concentration required to cause microscopically detectable alteration in human HEL cells to EC50 for acyclovir-resistant TK deficient Herpes simplex virus-1 KOS; type: toxicity, cell-based; conditions: read-out: Selectivity Index; how it was run: as §1
[22] = Selectivity index, ratio of minimum concentration required to cause microscopically detectable alteration in human HEL cells to EC50 for acyclovir-resistant TK deficient Vaccina virus; type: toxicity, cell-based; conditions: read-out: Selectivity Index; how it was run: as §1
[23] = tested on: Influenza A virus; experiment: Antiviral activity against influenza A virus H1N1 infected in MDCK cells assessed as protection against virus-induced cytopathogenicity at 100 ug/ml after 2 days; type: functional, organism-based
How it was run: (§2)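 Infected MDCK cells were treated. […] N.A. means not active at the highest concentration tested or at a subtoxic concentration.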

[24] = tested on: Influenza A virus; experiment: Antiviral activity against Influenza A virus H3N2 infected in MDCK cells assessed as protection against virus-induced cytopathogenicity at 100 ug/ml after 2 days; type: functional, organism-based; how it was run: as §2
[25] = tested on: Influenza B virus; experiment: Antiviral activity against influenza B virus infected in MDCK cells assessed as protection against virus-induced cytopathogenicity at 100 ug/ml after 2 days; type: functional, organism-based; how it was run: as §2
[26] = tested on: MDCK; experiment: Cytotoxicity against MDCK cells by MTS assay; type: cell-based, Canis lupus familiaris; conditions: dog, mdck
How it was run: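 In Madin Darby canine kidney cells, the 50% cytotoxic concentration was derived from cell viability measured by the colorimetric formazan-based MTS assay.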

[27] = Cytotoxicity against MDCK cells assessed as minimum concentration required to cause microscopically detectable alteration after 2 days; type: cell-based, Canis lupus familiaris; conditions: dog, read-out: Activity
[28] = tested on: Influenza A virus; experiment: Antiviral activity against influenza A virus H1N1 infected in MDCK cells assessed as cell viability at 100 ug/ml after 2 days by MTS assay; type: functional, organism-based
[29] = tested on: Influenza A virus; experiment: Antiviral activity against Influenza A virus H3N2 infected in MDCK cells assessed as cell viability at 100 ug/ml after 2 days by MTS assay; type: functional, organism-based
[30] = tested on: Influenza B virus; experiment: Antiviral activity against influenza B virus infected in MDCK cells assessed as cell viability at 100 ug/ml after 2 days by MTS assay; type: functional, organism-based
[31] = tested on: Influenza B virus; experiment: Antiviral activity against influenza B virus infected in MDCK cells assessed as protection against virus-induced cytopathogenicity after 2 days; type: functional, organism-based; how it was run: as §2
[32] = tested on: Influenza B virus; experiment: Antiviral activity against influenza B virus infected in MDCK cells assessed as cell viability after 2 days by MTS assay; type: functional, organism-based

Row | Structure (SMILES) | MCC at 48 h [1] | EC50 [2] | EC50 [3] | EC50 [4] | EC50 [5] | MCC at 48 h [6] | EC50 [7] | EC50 [8] | EC50 [9] | EC50 [10] | EC50 [11] | CC50 [12] | EC50 [13] | EC50 [14] | MCC at 48 h [15] | EC50 [16] | EC50 [17] | EC50 [18] | CC50 [26] | MCC at 48 h [27] | further results
1 | O=c1c2ccccc2nc(-c2ccccc2)n1/N=C/c1ccccc1 | > 100 µg/mL | 7 µg/mL (≈ 21.5 µM) | 9 µg/mL (≈ 27.7 µM) | > 100 µg/mL | 9 µg/mL (≈ 27.7 µM) | 20 µg/mL | > 4 µg/mL | > 4 µg/mL | > 4 µg/mL | > 4 µg/mL | > 4 µg/mL | 3.7 µg/mL (≈ 11.4 µM) | > 0.8 µg/mL | > 0.8 µg/mL | 20 µg/mL | > 4 µg/mL | > 4 µg/mL | > 4 µg/mL | 15 µg/mL (≈ 46.1 µM) | 20 µg/mL | selectivity ratio [19]: 14; selectivity ratio [20]: 11; selectivity ratio [21]: 11; selectivity ratio [22]: 11; EC50 [23]: Not Active; EC50 [24]: Not Active; EC50 [25]: Not Active; EC50 [28]: Not Active; EC50 [29]: Not Active; EC50 [30]: Not Active
2 | CC(N)C12CC3CC(CC(C3)C1)C2 (stereo not given) [RIMANTADINE] |  |  |  |  |  |  |  |  |  |  |  |  |  |  |  |  |  |  | 472 µg/mL (≈ 2630 µM) | 1000 µg/mL | EC50 [31]: Not Active; EC50 [32]: Not Active
3 | COc1ccc(/C=N/n2c(-c3ccccc3)nc3ccccc3c2=O)cc1 | > 100 µg/mL | 9 µg/mL (≈ 25.3 µM) | 8 µg/mL (≈ 22.5 µM) | > 100 µg/mL | 9 µg/mL (≈ 25.3 µM) | 100 µg/mL | > 20 µg/mL | > 20 µg/mL | > 20 µg/mL | > 20 µg/mL | > 20 µg/mL | 13.7 µg/mL (≈ 38.5 µM) | > 4 µg/mL | > 4 µg/mL | 20 µg/mL | > 4 µg/mL | > 4 µg/mL | > 4 µg/mL | 8.2 µg/mL (≈ 23.1 µM) | 20 µg/mL | selectivity ratio [19]: 11; selectivity ratio [20]: 13; selectivity ratio [21]: 11; selectivity ratio [22]: 11; EC50 [23]: Not Active; EC50 [24]: Not Active; EC50 [25]: Not Active; EC50 [28]: Not Active; EC50 [29]: Not Active; EC50 [30]: Not Active
4 | COc1ccccc1/C=N/n1c(-c2ccccc2)nc2ccccc2c1=O | 100 µg/mL | > 20 µg/mL | > 20 µg/mL | > 20 µg/mL | > 20 µg/mL | 100 µg/mL | > 20 µg/mL | > 20 µg/mL | > 20 µg/mL | > 20 µg/mL | > 20 µg/mL | 14.4 µg/mL (≈ 40.5 µM) | > 4 µg/mL | > 4 µg/mL | 20 µg/mL | > 4 µg/mL | > 4 µg/mL | > 4 µg/mL | 12.4 µg/mL (≈ 34.9 µM) | 20 µg/mL | EC50 [23]: Not Active; EC50 [24]: Not Active; EC50 [25]: Not Active; EC50 [28]: Not Active; EC50 [29]: Not Active; EC50 [30]: Not Active
